Test results taken from ChEMBL document CHEMBL4052611, “Opportunistic Sampling of Roadkill as an Entry Point to Accessing Natural Products Assembled by Bacteria Associated with Non-anthropoidal Mammalian Microbiomes” (J Nat Prod, 2017).

Experiments:
[1] = tested on: Candida albicans; assay: Antibiofilm activity against Candida albicans SC5314 after 48 hrs by XTT assay; format: functional; conditions: SC5314, 48 h
In short: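 SC5314 grown overnight in BHI at 37 °C, then washed in PBS and resuspended in RPMI-1640 buffered to pH 7.0 with 0.17 M MOPS. Cells at 2.5×10^3 cells mL^-1 were incubated 48 h at 37 °C with compounds (2 mM DMSO stocks; DMSO ≤2% v/v final). Wells were washed twice with PBS and refilled with fresh medium. Biofilm was read by XTT (0.1 mg mL^-1, 1 h, 37 °C) at A492. Triplicate, three separate occasions.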

[2] = tested on: Candida albicans; assay: Induction of cell killing in Candida albicans SC5314 up to 100 uM after 48 hrs by XTT assay
In short: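 Growth assay based on CLSI M27-A3, modified. SC5314 was precultured overnight in BHI at 37 °C, washed in PBS (pH 7.4) and resuspended at 2.5×10^3 cells mL^-1 in RPMI-1640/MOPS (pH 7.0). Compounds came from 2 mM DMSO stocks (DMSO ≤2% v/v final). After 48 h at 37 °C, viability was read by XTT (0.1 mg mL^-1, 1 h) at A492. MIC = lowest concentration giving ≥85% loss of metabolic activity. Triplicate, three occasions.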

Row | SMILES | IC50 [1] | Activity [2]
1 | CCCCCCC[C@@H]1CC(=O)N[C@H](CC(C)C)C(=O)N[C@@H](CO)C(=O)N[C@@H]([C@@H](C)O)C(=O)N[C@H](Cc2ccc(O)cc2)C(=O)N[C@@H]([C@@H](C)CC)C(=O)O1 | 29.2 µM | Non-Toxic
2 | CCCCCCC[C@@H]1CC(=O)N[C@H](CC(C)C)C(=O)N[C@@H](CO)C(=O)N[C@@H]([C@@H](C)O)C(=O)N[C@H](Cc2ccccc2)C(=O)N[C@@H](C(C)C)C(=O)O1 | 59.8 µM | Non-Toxic
3 | CCCCCCC[C@@H]1CC(=O)N[C@H](CC(C)C)C(=O)N[C@@H](CO)C(=O)N[C@@H]([C@@H](C)O)C(=O)N[C@H](Cc2ccccc2)C(=O)N[C@@H]([C@@H](C)CC)C(=O)O1 | 7.7 µM | Non-Toxic
4 | CCCCC[C@@H]1CC(=O)N[C@H](CC(C)C)C(=O)N[C@@H](CO)C(=O)N[C@@H]([C@@H](C)O)C(=O)N[C@H](Cc2ccccc2)C(=O)N[C@@H]([C@@H](C)CC)C(=O)O1 | 13.4 µM | Non-Toxic
